# Compound activity (PubChem)
# The list is not random: actives were taken first. Their share in the collection is about 2.2%.
# GLD-1 TGE inh: GLD-1-TGE RNA interaction inhibition (C. elegans); Q17339; actives 0.44% (n = 320,000); AID 2280; purified GLD-1 + fluorescein TGE RNA, fluorescence polarization; inhibition, % at 5.96 µM;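 active = percent inhibition above a per-plate cutoff, the plate mean of test compounds plus 3 SD, cut at about 30% in these data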;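 also: 0% = DMSO wells with GLD-1 and probe and 100% = wells lacking GLD-1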
# Bcl-xL primary: inhibitors of human Bcl-xL. Q07817. GST-Bcl-xL / FITC-Bim BH3 peptide fluorescence polarization. inhibition, % at 10.9 µM. actives 0.7% (n = 320,000);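 active = inhibition above the mean of all tested compounds plus 3 SD, cutoff set per campaign, cut at about 30% in these data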;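 also: 0% = DMSO wells and 100% = unlabeled Bim-BH3 peptide competitor; inhibitors lower millipolarization by displacing the labeled peptide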
# Target sequence (Q07817 whole entry, looked up): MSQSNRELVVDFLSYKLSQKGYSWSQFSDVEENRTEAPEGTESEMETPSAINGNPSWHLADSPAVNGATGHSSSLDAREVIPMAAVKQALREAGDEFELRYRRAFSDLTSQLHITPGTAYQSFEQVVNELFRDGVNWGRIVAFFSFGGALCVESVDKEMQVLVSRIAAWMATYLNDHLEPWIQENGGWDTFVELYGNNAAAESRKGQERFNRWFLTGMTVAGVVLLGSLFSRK
# MEX-5 binding: C. elegans MEX-5 TCR-2 RNA binding activity; Q9XUB2; MEX-5/FITC-TCR2 RNA binding, fluorescence polarization; hits give low values; activity score (negative = inhibition of binding), % at 10 µM; actives 0.38% (n = 300,000); AID 1832;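 active = inhibition past about -25% in most replicates, and total fluorescence under double the plate's negative control median, limit read from the data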;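 also: 0% = DMSO and -100% = 5 µM competing unlabeled TCR2 RNA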
# IMP-1 inhibitor: inhibitors of Pseudomonas aeruginosa IMP-1 metallo-beta-lactamase | purified IMP-1, nitrocefin hydrolysis, epi-absorbance fluorescence | inhibition, % at 5.6 µM | actives 0.45% (n = 290,000) | AID 1556;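 active = inhibition above the mean plus 3 SD of all compounds in the same screening run, cut at about 4.5% in these data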;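 also: 0% = IMP-1 with DMSO and 100% = DMSO wells lacking enzyme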
#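 System: purified IMP-1 / Input: IMP-1 dispensed at 0.2 nM / Medium: 50 mM HEPES pH 7.1, 50 µM ZnSO4, 0.05% Brij 35 / Timing: 15 min enzyme–compound preincubation, then 25 min nitrocefin reaction, 25 °C / Technique: plate fluorescence quenching by hydrolysis product, ex 480/em 530 nm / Repeats: singlicate testing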
# VIM-2 inh: inhibitors of Pseudomonas aeruginosa VIM-2 metallo-beta-lactamase | purified VIM-2, nitrocefin hydrolysis, epi-absorbance fluorescence | actives 0.89% (n = 290,000) | inhibition, % at 5.6 µM | AID 1527;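 active = inhibition above the mean of all tested compounds plus 3 SD, cutoff set per screening run, cut at about 7.5% in these data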;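 also: red hydrolysis product quenches plate fluorescence so inhibitors raise well fluorescence; 0% = enzyme with DMSO and 100% = DMSO without enzyme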
# EBV gp42 inh: EBV gp42 inhibition | Q1HVG2 | Fluorescence polarization binding assay, mP read-out | inhibition, % (tested at 21.74 µM) | actives 0.42% (n = 220,000) | AID 1085; in the data active = inhibition above about 50%
# Target sequence (Q1HVG2 whole entry, looked up): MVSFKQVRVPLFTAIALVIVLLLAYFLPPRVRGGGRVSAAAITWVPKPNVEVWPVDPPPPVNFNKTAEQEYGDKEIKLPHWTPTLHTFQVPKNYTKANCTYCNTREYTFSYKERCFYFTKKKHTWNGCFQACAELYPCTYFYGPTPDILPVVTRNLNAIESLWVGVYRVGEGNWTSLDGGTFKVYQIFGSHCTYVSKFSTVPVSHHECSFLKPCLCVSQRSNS
# Starred values were filed as active, the others as inactive; · = not tested or not shown; + = active, no number.
SMILES,GLD-1 TGE inh,Bcl-xL primary,MEX-5 binding,IMP-1 inhibitor,VIM-2 inh,EBV gp42 inh
O=C(N/N=C/c1ccc([N+](=O)[O-])o1)c1cc2c(ccc3ccccc32)o1,·,·,·,-1.6,-1.6,60.2*
S=c1[nH]nc(CSCc2ccccc2Cl)n1C1CCCCC1,·,·,1.4,-1.6,0.0,-9.2
O=C(O)c1cccc(N2C(=O)c3cccc4c(Cl)ccc(c34)C2=O)c1,10.4,12.8,-4.8,-3.1,-0.4,-2.5
O=c1onc(-c2cccnc2)n1-c1ccccc1F,3.1,3.8,-1.0,0.5,-1.3,-12.5
CC1(OC(=O)c2cccs2)C(=O)C=C2C=C(c3ccsc3)OC=C2C1=O (stereo not drawn),16.8,13.0,-26.9*,·,·,·
COc1ccc(N2CCN(Cc3oc(CO)cc(=O)c3O)CC2)cc1,22.5,53.5*,-2.2,-3.2,2.2,-8.6
Cc1ccc(C)c(S(=O)(=O)C(C#N)c2nc3ccccc3nc2N2CCCC2)c1 (stereo not drawn),50.9*,77.2*,-7.7,-5.1,-2.3,110.3*
O=S(=O)(Nc1nc2ccccc2nc1N1CCN(c2ccccn2)CC1)c1ccc(Cl)cc1,·,·,·,-1.8,-0.7,63.8*
CSc1ccc(Cl)c(C(=O)N2CCN(c3ncccn3)CC2)c1,3.0,5.3,·,·,·,·
Cc1ccc(OCCn2ccnc2)c([N+](=O)[O-])c1,1.6,5.2,-2.4,-3.3,-2.0,·
CC1CCc2nn(CC(=O)NCCCN3CCCC3=O)cc2C1 (stereo not drawn),2.8,2.5,1.9,·,·,-5.3
C=CCc1ccccc1OCC(=O)NNC(=S)NCc1ccccc1,11.2,0.5,2.3,-1.7,-0.6,·
CN(C)C(=O)c1cnc(-c2ccccc2)nc1-c1ccccc1,-15.4,1.8,-1.2,-1.6,-1.2,·
COc1ccc(-n2c(C)c3c(OC)cccc(=O)c3c2C)cc1,6.0,8.7,-2.8,-0.7,2.7,4.7
Cc1nnc2c(NC(C)C)nc3ccccc3n12,-2.2,-3.7,1.9,-2.6,9.0*,-10.4
CCN1/C(=C/c2ccc3cc(C)ccc3[n+]2C)Sc2ccc3sccc3c21,·,·,·,18.2*,2.3,+
N#CCCN(Cc1ccccc1)S(=O)(=O)c1cccs1,-1.1,1.9,-2.0,-1.9,-1.5,·
COc1ccc(Nc2cc(C)nc3nc(C)nn23)c(OC)c1,-1.4,4.4,-3.4,-3.1,12.2*,-2.6
O=c1[nH]c(C(Cl)Cl)nc2sc3c(c12)CCN(Cc1ccccc1)C3,23.2,77.8*,-9.4,11.4*,3.3,56.2*
COc1ccc(CCN(Cc2nc3ccccc3c(=O)[nH]2)C(=O)c2ccco2)cc1OC,-7.7,1.5,0.4,-3.6,-4.2,98.2*
CCOC(=O)c1c[nH]c2c(Cl)ccc(Cl)c2c1=O,-8.4,6.1,4.9,-0.1,8.6*,-0.1
Cc1ccc(CNc2ccc3nnc(-c4ccccc4)n3n2)cc1,2.6,-25.6,-0.8,-2.7,-4.2,-14.1
COC(=O)c1ccc(-c2ccco2)n1Cc1cccc(C)c1,-2.6,2.9,·,2.2,-4.7,-7.3
O=C(COC(=O)c1ccc2ncsc2c1)Nc1ccccc1Br,4.2,-4.0,·,·,·,·
Cn1cc(/C=N/n2cnc3scc(-c4ccc(Cl)cc4)c3c2=O)c2ccccc21,3.2,4.9,-27.5*,-1.1,1.1,6.0
SMILES,GLD-1 TGE inh,Bcl-xL primary,MEX-5 binding,IMP-1 inhibitor,VIM-2 inh,EBV gp42 inh
O=C(COc1cccnc1[N+](=O)[O-])NCc1ccc(F)cc1,5.1,0.3,0.8,-3.9,-3.8,·
CN(CC(=O)Nc1sccc1C#N)C1CCCCC1,62.1*,61.0*,-4.6,-2.6,-6.0,32.0
COc1ccccc1C(=O)Nc1ccnn1C1CCN(C(C)CSC)CC1 (stereo not drawn),12.7,41.5*,-25.6*,-4.4,-1.3,·
O=C(O)CN1C(=O)c2cccc(Oc3ccc(Cl)cc3)c2C1=O,-2.2,15.1,-0.1,11.8*,-0.3,-6.9
CSCC(C)N1CCC(n2nccc2NC(=O)CCCc2ccccc2)CC1 (stereo not drawn),45.0*,99.0*,-64.1*,4.0,-0.4,·
O=c1cc2oc3cc(O)c(O)cc3c(-c3ccccc3O)c-2cc1O,·,·,·,2.1,3.9,149.9*
COc1ccc(-c2sc3ccc(N4CCOCC4)cc3c2-c2ccc(OC)c(F)c2)cc1,8.8,1.3,-1.1,-1.2,-0.1,·
Cc1cc(/C=C2\SC(=S)N(Cc3ccco3)C2=O)c(C)n1-c1cccnc1,·,·,-62.3*,-2.3,-2.6,121.6*
Cc1ccccc1NC(=O)/C(C#N)=C\c1cccnc1,2.1,-15.6,-3.2,-1.0,-1.0,-3.2
COc1ccc(/C=C2\CCc3c2nc2ccccc2c3C(=O)O)cc1OC,117.2*,98.8*,-4.9,1.9,-0.8,8.4
CC(=O)c1ccc(N2CCN(C(=O)c3cc4c(C)nc5ccccc5c4o3)CC2)cc1,0.0,0.7,-0.8,-1.3,0.1,·
CC(=O)C1=C(c2ccccc2)N(C(C)=O)n2c(C)nnc2S1,4.5,5.0,-44.6*,-4.4,-3.8,-10.1
CC(OC(=O)CCC(=O)c1cccs1)C(=O)NC1CCCCC1C (stereo not drawn),3.6,-6.3,·,·,·,·
O=C(Nc1nccs1)C1CC=CCC1C(=O)OCC(F)(F)C(F)F (stereo not drawn),-6.0,-0.4,·,·,·,·
O=C(N=C1SC2CS(=O)(=O)CC2N1c1cc(Cl)ccc1Cl)C1CCCO1 (stereo not drawn),-3.0,1.1,-0.7,0.0,0.1,·
CCOc1ccc(-c2noc(CCCC(=O)NCC3CCCO3)n2)cc1OC (stereo not drawn),1.7,2.8,0.6,-2.4,0.1,·
COc1ccc2cc([C@H](C)C(=O)N(C)Cc3ccccc3N3CCCC3)ccc2c1,-7.1,6.0,9.9,-0.5,7.8*,·
Cc1ccc(C)c(CN2CCC(CNC(=O)Nc3ccc(F)c(Cl)c3)CC2)c1,-6.0,9.7,0.9,-4.8,-3.5,·
C=CCn1c(SCCN2CCCC2)nc2c([nH]c3ccccc32)c1=O,-7.8,1.1,-0.3,0.2,10.3*,-23.1
O=c1nc2c(O)cccn2c2c1c(=O)[nH]c1ccccc12,·,·,-26.3*,8.3*,5.3,104.1*
CCn1c(SCC(=O)Nc2ccc3c(c2)OCO3)nnc1C(C)C,-1.4,6.8,-0.3,-3.2,-1.3,·
O=C(Nc1c(C(=O)N2CCOCC2)cnn1-c1ccccc1)c1cccc(F)c1,4.4,2.6,-0.5,-3.5,-2.7,·
